SMILES strings stand for the structures. Activity calls are given as the source filed them. The rule behind the calls is not given here.

In assay [1] the target is T1, Alpha-1A adrenergic receptor (Homo sapiens, UniProt P35348).
T1 sequence (P35348 whole entry): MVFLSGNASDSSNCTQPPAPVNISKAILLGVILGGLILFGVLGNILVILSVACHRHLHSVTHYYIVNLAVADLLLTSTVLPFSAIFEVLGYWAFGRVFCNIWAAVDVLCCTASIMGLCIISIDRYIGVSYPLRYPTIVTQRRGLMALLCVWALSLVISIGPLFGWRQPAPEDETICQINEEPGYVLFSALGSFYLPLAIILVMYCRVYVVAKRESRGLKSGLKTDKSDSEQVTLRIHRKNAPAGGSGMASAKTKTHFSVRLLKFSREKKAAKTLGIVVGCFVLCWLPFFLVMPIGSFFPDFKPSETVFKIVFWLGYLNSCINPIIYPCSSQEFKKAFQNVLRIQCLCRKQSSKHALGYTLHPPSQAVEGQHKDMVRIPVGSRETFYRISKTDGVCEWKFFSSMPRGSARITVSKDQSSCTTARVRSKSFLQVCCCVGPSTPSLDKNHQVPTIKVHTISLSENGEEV
As to the kind of experiment: Displacement of [3H]prazosin from human alpha1A adrenoceptor expressed in CHO cells. It counts as cell-based. In outline:
(§1)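 Radioligand competition binding used [3H]prazosin on membranes of CHO cells expressing human α1a, α1b or α1d adrenoceptor. IC50 values were converted to pKi by the Cheng-Prusoff equation. Data come from two to three experiments run in triplicate, agreeing within ±20%.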
A general note: Displacement assays read how much labelled ligand stays bound in the presence of the test substance.

The target in assay [2] is T2, Alpha-1B adrenergic receptor (Homo sapiens, UniProt P35368).
T2 sequence (P35368 whole entry): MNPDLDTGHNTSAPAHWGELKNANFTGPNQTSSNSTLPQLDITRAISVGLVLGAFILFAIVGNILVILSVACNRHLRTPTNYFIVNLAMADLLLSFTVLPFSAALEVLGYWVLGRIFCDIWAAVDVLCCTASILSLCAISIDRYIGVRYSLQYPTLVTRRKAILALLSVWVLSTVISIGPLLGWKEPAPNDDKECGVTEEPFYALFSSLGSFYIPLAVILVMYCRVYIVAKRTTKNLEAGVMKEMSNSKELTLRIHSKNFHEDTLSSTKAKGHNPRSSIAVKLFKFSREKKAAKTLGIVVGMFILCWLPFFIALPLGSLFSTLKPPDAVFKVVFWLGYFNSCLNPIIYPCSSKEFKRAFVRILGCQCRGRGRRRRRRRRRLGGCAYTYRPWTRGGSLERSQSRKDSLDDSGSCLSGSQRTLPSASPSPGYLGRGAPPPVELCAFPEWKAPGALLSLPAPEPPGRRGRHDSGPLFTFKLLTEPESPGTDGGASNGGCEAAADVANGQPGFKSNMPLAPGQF
As to the kind of experiment: Displacement of [3H]prazosin from human Alpha-1B adrenoceptor expressed in CHO cells. The format is cell-based. In outline: as §1

Assay [3] deals with T3, Alpha-1D adrenergic receptor (Homo sapiens, UniProt P25100).
T3 sequence (P25100 whole entry): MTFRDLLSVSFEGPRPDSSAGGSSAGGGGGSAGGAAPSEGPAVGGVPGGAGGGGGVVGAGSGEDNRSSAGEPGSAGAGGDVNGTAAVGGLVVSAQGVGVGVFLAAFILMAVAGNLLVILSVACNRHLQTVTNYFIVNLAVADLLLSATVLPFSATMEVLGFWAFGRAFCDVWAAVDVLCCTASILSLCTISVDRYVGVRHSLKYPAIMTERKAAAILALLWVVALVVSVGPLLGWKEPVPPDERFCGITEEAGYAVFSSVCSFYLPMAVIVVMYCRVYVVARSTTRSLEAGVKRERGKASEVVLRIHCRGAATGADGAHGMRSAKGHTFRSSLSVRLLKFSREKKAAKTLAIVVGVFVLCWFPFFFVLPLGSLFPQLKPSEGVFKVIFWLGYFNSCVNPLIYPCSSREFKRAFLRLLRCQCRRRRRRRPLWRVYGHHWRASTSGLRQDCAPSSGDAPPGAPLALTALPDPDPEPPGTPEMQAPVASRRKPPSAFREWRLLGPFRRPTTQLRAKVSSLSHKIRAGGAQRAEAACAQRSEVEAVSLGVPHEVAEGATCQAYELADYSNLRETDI
As to the kind of experiment: Displacement of [3H]prazosin from human Alpha-1D adrenoceptor expressed in CHO cells. The format is cell-based. The procedure, abridged:
as §1

In assay [4] the target is T4, Alpha-1A adrenergic receptor (Rattus norvegicus, UniProt P43140).
T4 sequence (P43140 whole entry): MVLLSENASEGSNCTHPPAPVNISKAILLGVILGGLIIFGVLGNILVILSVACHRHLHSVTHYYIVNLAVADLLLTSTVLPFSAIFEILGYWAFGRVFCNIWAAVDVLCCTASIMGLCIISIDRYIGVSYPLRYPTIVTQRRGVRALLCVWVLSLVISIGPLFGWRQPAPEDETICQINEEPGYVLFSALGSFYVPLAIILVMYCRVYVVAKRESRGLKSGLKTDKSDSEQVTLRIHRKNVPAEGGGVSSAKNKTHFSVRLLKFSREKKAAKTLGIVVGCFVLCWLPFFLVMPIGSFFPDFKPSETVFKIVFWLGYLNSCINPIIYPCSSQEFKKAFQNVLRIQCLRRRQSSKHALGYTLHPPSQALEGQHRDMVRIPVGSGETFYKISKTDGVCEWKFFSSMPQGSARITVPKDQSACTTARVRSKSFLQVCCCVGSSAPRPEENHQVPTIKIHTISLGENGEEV
As to the kind of experiment: Antagonist activity at rat alpha1A adrenoceptor assessed as inhibition if norepinephrine-induced contraction of vas deference. It counts as functional. Conditions: read-out: pA2 (converted). In outline: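 Isolated rat tissue contraction assay. The α1A response used vas deferens with (-)-noradrenaline as agonist, α1D used thoracic aorta with (-)-noradrenaline, and α1B used spleen with (-)-phenylephrine. pA2 values are means ± SEM over three antagonist concentrations, each tested at least four times. Where the Schild slope differed from unity, pKB was calculated by van Rossum at the lowest antagonist concentration giving log(CR−1) ≥0.5.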

Assay [5] has as its system PC-3. As to the kind of experiment: Cytotoxicity against human PC3 cells after 72 hrs by CellTitter-Glo luminescent cell viability assay. It counts as functional, cell-based. Conditions: PC-3, 72 h.
In assay [6] the test system is DU-145. Nature of the assay: Cytotoxicity against human DU145 cells after 72 hrs by CellTitter-Glo luminescent cell viability assay. The format is functional, cell-based. Conditions: DU-145, 72 h.
Assay [7] deals with LNCaP. As to the kind of experiment: Cytotoxicity against human LNCAP cells after 72 hrs by CellTitter-Glo luminescent cell viability assay. The format is functional, cell-based.
For assay [8], the system named is NHDF. As to the kind of experiment: Cytotoxicity against human NHDF cells after 72 hrs by CellTitter-Glo luminescent cell viability assay. The format is functional, cell-based.
Assay [9] deals with PC-3. As to the kind of experiment: Induction of apoptosis in human PC3 cells assessed as caspase 3/7 activation after 24 hrs by Caspase-Glo 3/7 assay. The format is functional, cell-based. Conditions: PC-3, 24 h.
For assay [10], the system named is DU-145. As to the kind of experiment: Induction of apoptosis in human DU145 cells assessed as caspase 3/7 activation after 24 hrs Caspase-Glo 3/7 assay. The format is functional, cell-based. Conditions: Homo sapiens, DU-145, 24 h.
The test system of assay [11] is LNCaP. Nature of the assay: Induction of apoptosis in human LNCAP cells assessed as caspase 3/7 activation after 24 hrs Caspase-Glo 3/7 assay. Conditions: Homo sapiens, LNCaP, 24 h; read-out: EC50. The format is functional, cell-based.
Assay [12] deals with NHDF. As to the kind of experiment: Induction of apoptosis in human NHDF cells assessed as caspase 3/7 activation after 24 hrs Caspase-Glo 3/7 assay. It counts as functional, cell-based.
In assay [13] the test system is PC-3. Nature of the assay: Induction of apoptosis in human PC3 cells xenografted in NU/NU mouse assessed as DNA fragmentation at 0.3 to 3 mg/kg by agarose gel electrophoresis. The format is functional, organism-based. In outline:
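DNA from PC-3 subcutaneous tumors of orally treated nude mice was run on an electrophoretic gel. Apoptosis was scored as a DNA ladder pattern.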

The subject of assay [14] is PC-3. Nature of the assay: Antiangiogenic activity in human PC3 cells xenografted in NU/NU mouse assessed as reduction vascularization at 3 mg/kg by immunohistochemistry. The format is functional, organism-based. Set-up: dose 3 mg/kg. The procedure, abridged:
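Vascularization of PC-3 flank tumors from nude mice dosed orally was assessed by immunohistochemistry with rat anti-mouse CD31 monoclonal antibody as endothelial marker. Doses were 0.3, 1 and 3 mg/kg.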
A general note: In xenograft studies the graft and the host belong to different species.

What is called Ki is a dissociation constant, usually derived from enzyme kinetics or from competition with a known ligand. Higher therefore signals a looser hold on the target. `COc1cc2nc(N3CCN(C(=O)c4ccco4)[C@H]4CCCC[C@H]43)nc(N)c2cc1OC` [CYCLAZOSIN]: the Ki in [1] was 0.0055 µM; in assay [2], 0.000324 µM; in [3] it was 0.00017 µM. In assay [4], the Kb was 0.00123 µM.
The EC50 is the concentration giving half of the maximal effect. As usually defined, the IC50 is the concentration that gives 50% inhibition. Low values mean greater potency in that assay, high ones weaker potency in that assay. `COc1cc2nc(N3CCN(C(=O)C4COc5ccccc5O4)CC3)nc(N)c2cc1OC` (stereo unspecified) [DOXAZOSIN]: the EC50 is over 100 µM in the assay with PC-3 [5]; over 100 µM in the assay with DU-145 [6]; 40.4 µM with NHDF [8]; over 100 µM in the assay on PC-3 [9]; over 100 µM in the assay on DU-145 [10]; 100 µM with LNCaP [11]. Further, in the assay with NHDF [12], the EC50 worked out at 40.4 µM. Further, the IC50 in the assay on PC-3 [5] came to 38.6 µM; in the assay with DU-145 [6], 37.4 µM; with LNCaP [7], 28.1 µM; in the assay with NHDF [8], 43 µM. In addition, the outcome in the assay on PC-3 [13] and with PC-3 [14] was Active.
Regarding `COc1cc2nc(N3CCN(C(=O)C4COc5ccccc5O4)[C@@H]4CCCC[C@@H]43)nc(N)c2cc1OC` (single isomer, unassigned), the Ki in assay [1] was 0.00339 µM; in assay [2] it was 0.00141 µM; in assay [3] it was 0.00049 µM. The IC50 in the assay on PC-3 [5] was 1.02 µM.
